Measurements taken from ChEMBL document CHEMBL2440012, “Design, synthesis and anticonvulsant properties of new N-Mannich bases derived from 3-phenylpyrrolidine-2,5-diones” (Bioorg Med Chem, 2013).
The source made the active and inactive calls. The calls are words filed in the database; no cut-off is given here.

Columns and labels:
Mus musculus [1] = test: Anticonvulsant activity against 6 Hz psychomotor seizure in ip dosed albino CF1 mouse by minimal clonic seizure test; assay type: functional
Mus musculus [2] = test: Anticonvulsant activity in albino CF1 mouse assessed as assessed as protection against 6 Hz psychomotor seizure at 100 mg/kg, ip after 4 hrs by minimal clonic seizure test; assay type: functional; details: route intraperitoneal
Summary of the method: (§1)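 Male CF-1 mice, groups of four, dosed ip in 0.5% methylcellulose/water suspension, then challenged by 6-Hz corneal stimulation at 32 mA (0.2 ms pulses, 3 s, constant current) at 0.25, 0.5, 1, 2 or 4 h; count of mice out of four protected from stunned posture/clonic seizure.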

Mus musculus [3] = test: Neurotoxicity in ip dosed albino CF1 mouse assessed as minimum motor impairment in half or more animals measured after 4 hrs by rotorod test; assay type: toxicity, organism-based; details: in vivo
Summary of the method: (§2)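 Male CF-1 mice given ip suspension in 0.5% methylcellulose/water at 30, 100 and 300 mg/kg; MES, scPTZ (pentylenetetrazole 85 mg/kg sc, CD97 dose for clonic seizures ≥5 s) and rotarod (inability to hold balance 1 min in each of three trials) assessed at 0.5 and 4 h; value is minimum dose active in half or more animals.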

Mus musculus [4] = test: Anticonvulsant activity in albino CF1 mouse assessed as assessed as protection against 6 Hz psychomotor seizure at 100 mg/kg, ip after 1 hr by minimal clonic seizure test; assay type: functional; details: route intraperitoneal; summary of the method: as §1
Rattus norvegicus [5] = test: Anticonvulsant activity in albino Sprague-Dawley rat assessed as protection against maximal electroshock-induced seizures at 30 mg/kg, po measured after 0.5 hr; assay type: functional
Summary of the method: (§3)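 Male Sprague-Dawley rats, four per group, dosed p.o. at 30 mg/kg in 0.5% methylcellulose/water suspension; MES test at 0.25, 0.5, 1, 2 and 4 h, motor impairment examined in parallel; number of rats out of four protected.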

Mus musculus [6] = test: Anticonvulsant activity in albino CF1 mouse assessed as assessed as protection against 6 Hz psychomotor seizure at 50 mg/kg, ip after 0.25 hr by minimal clonic seizure test; assay type: functional; details: route intraperitoneal; summary of the method: as §1
Mus musculus [7] = test: Neurotoxicity in ip dosed albino CF1 mouse assessed as time to peak effect by rotorod test; assay type: toxicity, organism-based; details: in vivo
Mus musculus [8] = test: Anticonvulsant activity in ip dosed albino CF1 mouse assessed as protection against subcutaneous pentylenetetrazole-induced convulsion in half or more animals measured after 4 hrs; assay type: functional; details: albino CF1, 4 h, read-out: MED; summary of the method: as §2
Rattus norvegicus [9] = test: Anticonvulsant activity in albino rat assessed as protection against pilocarpine-induced status epilepticus at 100 mg/kg, ip measured 0.5 hrs post first stage 3 seizure; assay type: functional, organism-based; design: dose 100 mg/kg
Summary of the method: (§4)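 Male Sprague-Dawley rats (150–180 g) dosed ip, followed by challenge dose of pilocarpine; compound given relative to first stage III seizure (time zero or 0.5 h); outcome scored as protection or no protection, plus body-weight change 24 h after first stage III seizure.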

Rattus norvegicus [10] = test: Anticonvulsant activity in albino Sprague-Dawley rat assessed as protection against maximal electroshock-induced seizures at 30 mg/kg, po measured after 0.25 hr; assay type: functional; summary of the method: as §3
Mus musculus [11] = test: Anticonvulsant activity in albino CF1 mouse assessed as assessed as protection against 6 Hz psychomotor seizure at 50 mg/kg, ip after 0.5 hr by minimal clonic seizure test; assay type: functional; details: route intraperitoneal; summary of the method: as §1
Mus musculus [12] = test: Anticonvulsant activity in albino CF1 mouse assessed as assessed as protection against 6 Hz psychomotor seizure at 50 mg/kg, ip after 4 hrs by minimal clonic seizure test; assay type: functional; details: route intraperitoneal; summary of the method: as §1
Mus musculus [13] = test: Anticonvulsant activity in albino CF1 mouse assessed as assessed as protection against 6 Hz psychomotor seizure at 100 mg/kg, ip after 2 hrs by minimal clonic seizure test; assay type: functional; details: route intraperitoneal; summary of the method: as §1
Mus musculus [14] = test: Toxicity in albino CF1 mouse assessed as sedation at 100 mg/kg, ip measured after 4 hrs by rotorod test; assay type: organism-based; design: dose 100 mg/kg, route intraperitoneal; details: in vivo
Mus musculus [15] = test: Anticonvulsant activity against […] psychomotor seizure in ip dosed albino CF1 mouse assessed as time to peak effect by minimal clonic seizure test; assay type: functional
Rattus norvegicus [16] = test: Anticonvulsant activity in albino Sprague-Dawley rat assessed as protection against maximal electroshock-induced seizures at 30 mg/kg, po measured after 1 hr; assay type: functional; summary of the method: as §3
Mus musculus [17] = test: Anticonvulsant activity in albino CF1 mouse assessed as assessed as protection against 6 Hz psychomotor seizure at 50 mg/kg, ip after 2 hrs by minimal clonic seizure test; assay type: functional; details: route intraperitoneal; summary of the method: as §1
Mus musculus [18] = test: Anticonvulsant activity in albino CF1 mouse assessed as assessed as protection against 6 Hz psychomotor seizure at 50 mg/kg, ip after 1 hr by minimal clonic seizure test; assay type: functional; details: route intraperitoneal; summary of the method: as §1
Mus musculus [19] = test: Anticonvulsant activity in albino CF1 mouse assessed as assessed as protection against 6 Hz psychomotor seizure at 100 mg/kg, ip after 0.5 hr by minimal clonic seizure test; assay type: functional; details: route intraperitoneal; summary of the method: as §1
Rattus norvegicus [20] = test: Anticonvulsant activity in albino Sprague-Dawley rat assessed as protection against maximal electroshock-induced seizures at 30 mg/kg, po measured after 2 hrs; assay type: functional; summary of the method: as §3
Mus musculus [21] = test: Anticonvulsant activity in ip dosed albino CF1 mouse assessed as protection against subcutaneous pentylenetetrazole-induced convulsion in half or more animals measured after 0.5 hr; assay type: functional; details: albino CF1, 0.5 h, read-out: MED; summary of the method: as §2
Mus musculus [22] = test: Anticonvulsant activity in albino CF1 mouse assessed as assessed as protection against 6 Hz psychomotor seizure at 100 mg/kg, ip after 0.25 hr by minimal clonic seizure test; assay type: functional; details: route intraperitoneal; summary of the method: as §1
Mus musculus [23] = test: Anticonvulsant activity against 6 Hz psychomotor seizure in ip dosed albino CF1 mouse assessed as time to peak effect by minimal clonic seizure test; assay type: functional
Mus musculus [24] = test: Anticonvulsant activity in ip dosed albino CF1 mouse assessed as protection against maximal electroshock-induced seizures in half or more animals measured after 0.5 hr; assay type: functional; details: read-out: MED; summary of the method: as §2
Mus musculus [25] = test: Anticonvulsant activity against […] psychomotor seizure in ip dosed albino CF1 mouse by minimal clonic seizure test; assay type: functional
Mus musculus [26] = test: Anticonvulsant activity in ip dosed albino CF1 mouse assessed as protection against maximal electroshock-induced seizures in half or more animals measured after 4 hrs; assay type: functional; details: read-out: MED; summary of the method: as §2
Rattus norvegicus [27] = test: Anticonvulsant activity in albino Sprague-Dawley rat assessed as protection against maximal electroshock-induced seizures at 30 mg/kg, po measured after 4 hrs; assay type: functional; summary of the method: as §3
Cytochrome P450 3A4 [28] = biological target: T1, Cytochrome P450 3A4 (Homo sapiens, UniProt P08684); test: Inhibition of CYP3A4 (unknown origin) using 50 uM testosterone as substrate assessed as formation of 6-beta-OH-testosterone relative to control; assay type: ADME
Mus musculus [29] = test: Anticonvulsant activity in albino CF1 mouse assessed as protection against maximal electroshock-induced seizures at 300 mg/kg, ip measured after 4 hrs; assay type: functional, organism-based; design: dose 300 mg/kg; summary of the method: as §2
Cytochrome P450 3A4 [30] = biological target: T1, Cytochrome P450 3A4; test: Inhibition of CYP3A4 (unknown origin) using 200 uM testosterone as substrate assessed as formation of 6-beta-OH-testosterone relative to control; assay type: ADME
Mus musculus [31] = test: Neurotoxicity in albino CF1 mouse assessed as minimum motor impairment at 300 mg/kg, ip measured after 4 hrs by rotorod test; assay type: toxicity, organism-based; design: dose 300 mg/kg, route intraperitoneal; details: in vivo; summary of the method: as §2
Mus musculus [32] = test: Protection index, ratio of TD50 for neurotoxicity in ip dosed albino CF1 mouse by rotorod test to ED50 for anticonvulsant activity in ip dosed albino CF1 mouse by 6 Hz psychomotor seizure test; assay type: functional
Mus musculus [33] = test: Neurotoxicity in ip dosed albino CF1 mouse assessed as minimum motor impairment in half or more animals measured after 0.5 hrs by rotorod test; assay type: toxicity, organism-based; details: in vivo; summary of the method: as §2
Rattus norvegicus [34] = test: Anticonvulsant activity in ip dosed albino rat assessed as protection against pilocarpine-induced status epilepticus measured 0.5 hrs post first stage 3 seizure; assay type: functional; summary of the method: as §4
Rattus norvegicus [35] = test: Anticonvulsant activity in albino rat assessed as protection against pilocarpine-induced status epilepticus at 400 mg/kg, ip measured 0.5 hrs post first stage 3 seizure; assay type: functional, organism-based; design: dose 400 mg/kg; summary of the method: as §4
[36] = Neurotoxicity in ip dosed albino CF1 mouse by rotorod test; assay type: toxicity, organism-based; details: in vivo

T1 sequence (P08684 whole entry): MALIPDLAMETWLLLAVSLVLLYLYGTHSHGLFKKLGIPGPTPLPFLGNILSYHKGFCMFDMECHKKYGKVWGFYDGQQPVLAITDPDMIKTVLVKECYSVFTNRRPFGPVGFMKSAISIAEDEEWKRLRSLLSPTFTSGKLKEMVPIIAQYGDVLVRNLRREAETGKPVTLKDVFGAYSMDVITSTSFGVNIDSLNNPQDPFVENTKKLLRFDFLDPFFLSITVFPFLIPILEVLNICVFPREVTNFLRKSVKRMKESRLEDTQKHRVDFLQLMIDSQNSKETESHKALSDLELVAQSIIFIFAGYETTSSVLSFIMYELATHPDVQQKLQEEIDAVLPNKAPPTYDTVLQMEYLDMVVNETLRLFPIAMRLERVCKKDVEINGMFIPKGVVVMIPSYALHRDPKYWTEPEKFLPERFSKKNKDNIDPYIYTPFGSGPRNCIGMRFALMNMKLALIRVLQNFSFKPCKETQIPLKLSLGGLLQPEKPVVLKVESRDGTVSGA

Compound `O=C1CC(c2ccccc2Cl)C(=O)N1CN1CCOCC1` (racemic) has an ED50 (Mus musculus [1]) of 31.1 mg/kg, an Activity (Mus musculus [2]) of 100% and an MED (Mus musculus [3]) of 300 mg/kg. The Activity (Mus musculus [4]) was 100%, the Activity (Rattus norvegicus [5]) was 25% and the Activity (Mus musculus [6]) was 100%. The Time (Mus musculus [7]) was 0.25 h, the minimal effective dose (Mus musculus [8]) was 300 mg/kg and the Activity (Rattus norvegicus [9]) was “inactive”. The Activity (Rattus norvegicus [10]) was “inactive”, the Activity (Mus musculus [11]) was 75% and the Activity (Mus musculus [12]) was 0%. It also gave an Activity (Mus musculus [13]) of 100%, an MED (Mus musculus [14]) of 300 mg/kg and a Time (Mus musculus [15]) of 0.5 h. It also gave an Activity (Rattus norvegicus [16]) of 25%, an Activity (Mus musculus [17]) of 75% and an Activity (Mus musculus [18]) of 75%. The Activity (Mus musculus [19]) was 100%, the Activity (Rattus norvegicus [20]) was “inactive” and the minimal effective dose (Mus musculus [21]) was 100 mg/kg. It also gave an Activity (Mus musculus [22]) of 100%, a Time (Mus musculus [23]) of 0.25 h and a minimal effective dose (Mus musculus [24]) of 100 mg/kg. For the same compound, the ED50 (Mus musculus [25]) was 55.6 mg/kg, the minimal effective dose (Mus musculus [26]) was 100 mg/kg and the Activity (Rattus norvegicus [27]) was “inactive”.
In the case of `O=C1CC(c2ccccc2)C(=O)N1CN1CCOCC1` (racemic), the “inhibition (INH)” value (Cytochrome P450 3A4 [28]) is reported as 17%, the ED50 (Mus musculus [1]) is reported as 77.2 mg/kg and the Activity (Mus musculus [2]) is reported as 0%. The Activity (Mus musculus [4]) was 25%, the Activity (Rattus norvegicus [5]) was “inactive” and the Time (Mus musculus [7]) was 0.25 h. The minimal effective dose (Mus musculus [8]) was 300 mg/kg, the Activity (Mus musculus [29]) was “inactive” and the Activity (Rattus norvegicus [10]) was “inactive”. For the same compound, the “inhibition (INH)” value (Cytochrome P450 3A4 [30]) was 19%, the Activity (Mus musculus [31]) was “Non-toxic” and the Activity (Mus musculus [13]) was 0%. The Activity (Rattus norvegicus [16]) was “inactive”, the “Ratio TD50/ED50” value (Mus musculus [32]) was 3.79 and the Activity (Mus musculus [19]) was 0%. The Activity (Rattus norvegicus [20]) was “inactive”, the minimal effective dose (Mus musculus [21]) was 300 mg/kg and the Activity (Mus musculus [22]) was 75%. The MED (Mus musculus [33]) was 300 mg/kg, the Time (Mus musculus [23]) was 0.25 h and the minimal effective dose (Mus musculus [24]) was 100 mg/kg. The ED50 (Rattus norvegicus [34]) was 342 mg/kg, the Activity (Rattus norvegicus [35]) was “Active” and the TD50 [36] was 293 mg/kg. The Activity (Rattus norvegicus [27]) was “inactive”.
